Each block holds one compound with its values, some of them ahead of it. Active and inactive are the calls of the source. No cut-off for these calls is given here.
Experiments:
[1] = molecular target: Carbonic anhydrase 2 (Homo sapiens) (UniProt P00918); assay: Binding affinity to human 7-diethylaminocoumarin labelled carbonic anhydrase2 after 48 hrs by SDS-PAGE/fluorescence gel imaging
Method in brief: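 Purified human CAII (40 µM) was incubated with the Dc-tosyl reagent (80 µM) in 50 mM HEPES, pH 7.2, at 37 °C. Control reactions held EZA (400 µM) or GSH (10 mM). Samples were resolved by SDS-PAGE, read by in-gel fluorescence imaging, then stained with CBB.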

[2] = molecular target: Carbonic anhydrase 2 (Homo sapiens) (UniProt P00918); assay: Activity at human carbonic anhydrase2 assessed as hydrolysis of p- nitrophenyl acetate
[3] = Toxicity in human RBC assessed as hemolysis; format: cell-based; conditions: erythrocyte
[4] = molecular target: Carbonic anhydrase 2 (Mus musculus) (UniProt P00920); assay: Binding affinity to endogenously expressed carbonic anhydrase2 in Slc:ICR mouse using syreptavidin-horseradish peroxidase conjugate by Western blot analysis
Method in brief: (§1)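 Male SPF Slc:ICR mice, 8 weeks old, received the biotin probe intravenously (100 µM in 0.5 mL PBS), and tail-vein blood was drawn at 4, 8 and 20 h. For ex vivo runs, EDTA-treated whole blood was diluted two-fold in PBS and held with 5 µM probe, ±500 µM EZA, at 35 °C for 20 h. Lysis used NP-40 buffer with 0.5 mM EZA, followed by 15% SDS-PAGE and PVDF blotting. Biotin was detected with SAv-HRP chemiluminescence; the membrane was reprobed with anti-mouse CAII plus anti-goat IgG-HRP.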

[5] = molecular target: Carbonic anhydrase 2 (Mus musculus) (UniProt P00920); assay: Binding affinity to endogenously expressed carbonic anhydrase2 in Slc:ICR mouse using anti-mouse CA2 antibody by Western blot analysis; method in brief: as §1
Jurkat = assay: Cytotoxicity against in human Jurkat cells after 18 hrs by MTT assay; format: cell-based
Method in brief: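 Jurkat cells, maintained in RPMI 1640 with 10% FBS at 37 °C under 5% CO2, were treated at 4 × 10^6 cells per 1 mL serum-free RPMI 1640 with probe (4 µM) at 37 °C for 18 h. Viability was read by MTT assay.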

[6] = molecular target: Peptidyl-prolyl cis-trans isomerase FKBP1A (Homo sapiens) (UniProt P62942); assay: Binding affinity to human FKBP12 in Jurkat cells at 11 uM after 24 hrs using anti-human FKBP12 antibody; format: cell-based; conditions: 4 uM, in the assay text read “at 4 uM after 18 hrs” for “at 11 uM after 24 hrs”
Sequence of Peptidyl-prolyl cis-trans isomerase FKBP1A (Homo sapiens) (P62942 whole entry): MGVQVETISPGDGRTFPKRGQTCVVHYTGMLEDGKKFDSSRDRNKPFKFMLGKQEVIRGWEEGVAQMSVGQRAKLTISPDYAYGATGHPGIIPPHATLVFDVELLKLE

Activity [1]: 75% | 1/Km [2]: 2.38 ×10² /M
SMILES: CCN(CC)c1ccc2cc(C(=O)NCCOCCOS(=O)(=O)c3cccc(C(=O)NCCCCCNC(=O)c4ccc(S(N)(=O)=O)cc4)c3)c(=O)oc2c1
Activity [3]: Non-toxic

Activity [4]: inactive | Activity [5]: inactive
SMILES: O=C(CCCC[C@@H]1SC[C@@H]2NC(=O)N[C@@H]21)NCCOCCOCCOS(=O)(=O)c1cccc(C(=O)NCCCCCNC(=O)c2ccccc2)c1

Activity [4]: Active | Activity [5]: Active
SMILES: NS(=O)(=O)c1ccc(C(=O)NCCCCCNC(=O)c2cccc(S(=O)(=O)OCCOCCOCCNC(=O)CCCC[C@@H]3SC[C@@H]4NC(=O)N[C@@H]43)c2)cc1

Activity [6]: Active
SMILES: CCC(C)(C)C(=O)C(=O)N1CCCC[C@H]1C(=O)O[C@H](CCc1ccc(OC)c(OC)c1)c1cccc(OCC(=O)NCCNC(=O)c2cccc(S(=O)(=O)OCCOCCOCCNC(=O)CCCC[C@@H]3SC[C@@H]4NC(=O)N[C@@H]43)c2)c1
Activity (Jurkat): Non-toxic
